Measured values as given in ChEMBL document CHEMBL1158019, “A new pregnane glycoside from Dioscorea collettii var. hypoglauca” (1999).
Activity calls are given as the source filed them. The calls are words filed in the database; no cut-off is given here.

Legend:
[1] = system: LNCaP; test: Cytotoxicity against human LNCaP cells after 5 days by MTT assay; assay type: functional, cell-based
Summary of the method: (§1)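 Cells grown in RPMI 1640 with 10% heat-inactivated FCS, 100 IU/mL penicillin and 100 µg/mL streptomycin. 1000 cells seeded per well; test samples added in fresh medium 24 h later, then 5 days at 37 °C. MTT (2 mg/mL solution) added for 4 h; cells dissolved in DMSO for 10 min; A540 read. Untreated cells taken as 100% survival; IC50 from viability-concentration plots; etoposide positive control.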

[2] = system: MDA-MB-231; test: Cytotoxicity against human MDA-MB-231 cells after 5 days by MTT assay; assay type: functional, cell-based
Summary of the method: as §1, with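 “FCS, penicillin/streptomycin” for “FCS, 100 IU/mL penicillin”, “and 5” for “and 100”, “µg/mL insulin.” for “µg/mL streptomycin.”, “min; absorbance read at 540 nm.” for “min; A540 read.”, “cells set” for “cells taken”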

[3] = system: HCT-15; test: Cytotoxicity against human HCT-15 cells after 5 days by MTT assay; assay type: functional, cell-based; summary of the method: as §1
[4] = system: PC-3; test: Cytotoxicity against human PC-3 cells after 5 days by MTT assay; assay type: functional, cell-based; summary of the method: as §1
[5] = system: Pyricularia; test: Morphological deformation in Pyricularia oryzae mycelia; assay type: functional
Summary of the method: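 Mycelia germinated from P. oryzae conidia were scored for morphological deformation. The endpoint was the minimum morphological deformation concentration (MMDC), the lowest concentration that produced deformation. Griseofulvin and fusarelin A served as positive controls.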

[6] = system: T47D; test: Cytotoxicity against human T47D cells after 5 days by MTT assay; assay type: functional, cell-based
Summary of the method: as §1, with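 “FCS, penicillin/streptomycin” for “FCS, 100 IU/mL penicillin”, “and 5” for “and 100”, “µg/mL insulin.” for “µg/mL streptomycin.”, “min; absorbance read at 540 nm.” for “min; A540 read.”, “cells set” for “cells taken”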

[7] = system: HT-29; test: Cytotoxicity against human HT-29 cells after 5 days by MTT assay; assay type: functional, cell-based; summary of the method: as §1

| SMILES | Activity [1] | Activity [2] | Activity [3] | Activity [4] | Activity [5] [µM] | Activity [6] | Activity [7] |
| --- | --- | --- | --- | --- | --- | --- | --- |
| CC(=O)C1=CC[C@H]2[C@@H]3CC=C4C[C@@H](O[C@@H]5O[C@H](CO)[C@@H](O[C@@H]6O[C@@H](C)[C@H](O)[C@@H](O)[C@H]6O)[C@H](O)[C@H]5O[C@@H]5O[C@@H](C)[C@H](O)[C@@H](O)[C@H]5O)CC[C@]4(C)[C@H]3CC[C@]12C | inactive | inactive | inactive | inactive | 236 | inactive | inactive |
| CC(=O)[C@H]1[C@@H](OC(=O)CCC(C)CO[C@@H]2O[C@H](CO)[C@@H](O)[C@H](O)[C@H]2O)C[C@H]2[C@@H]3CC=C4C[C@@H](O[C@@H]5O[C@H](CO)[C@@H](O[C@@H]6O[C@@H](C)[C@H](O)[C@@H](O)[C@H]6O)[C@H](O)[C@H]5O[C@@H]5O[C@@H](C)[C@H](O)[C@@H](O)[C@H]5O)CC[C@]4(C)[C@H]3CC[C@@]21C (some centres undefined) [HYPOGLAUCIN G] | inactive | inactive | inactive | inactive | 135 | inactive | inactive |
